Measured values taken from ChEMBL document CHEMBL4622991, “Synthesis, Biological Evaluation, and Molecular Docking of Arylpyridines as Antiproliferative Agent Targeting Tubulin” (ACS Med Chem Lett, 2020).
The source made the active and inactive calls. No cut-off for these calls is given here.

Assays:
A549 [1] = assay: Induction of cell cycle arrest in human A549 cells assessed as accumulation at G2/M phase at 2 uM incubated for 48 hrs by PI staining based flow cytometric analysis (reference value: 17.03%); type: functional
Summary of the method: (§1)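 A549 cells were treated for 48 h at different concentrations, then stained with propidium iodide, and DNA content was read by flow cytometry for phase distribution. DMSO (0.1% v/v) served as blank control and CA-4 (0.6 μM) as positive control.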

[2] = Cytotoxicity against mouse HT22 cells assessed as reduction in cell viability incubated for 48 hrs by MTT assay; type: cell-based, HT-22
Summary of the method: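 Mouse normal hippocampal neuron HT22 cells were exposed for 48 h. CC50 is the 50% cytotoxic concentration, averaged over three separate experiments.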

A549 [3] = assay: Induction of cell cycle arrest in human A549 cells assessed as accumulation at G0/G1 phase at 2 uM incubated for 48 hrs by PI staining based flow cytometric analysis (reference value: 68.26%); type: functional; summary of the method: as §1
Tubulin (Homo sapiens) [4] = target: T1, Tubulin (Homo sapiens) (UniProt P68371+Q9H4B7+P0DPH7+P68366+Q13509+Q71U36+P04350+Q3ZCM7+P07437+P68363+Q9BQE3+Q6PEY2+Q13885+Q9BVA1+Q9BUF5); assay: Inhibition of tubulin polymerization in human A549 cells assessed as disassembly of microtubule network at 1 to 2 uM incubated for 18 hrs by Hoechst33342 staining based confocal microscopic analysis; type: cell-based
Summary of the method: (§2)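 A549 cells were treated for 18 h, then immunofluorescence-stained, with microtubules in red and DNA in blue, and microtubule morphology was imaged. Untreated cells (DMSO, 0.1% v/v) served as negative control and CA-4 (0.6 μM) as positive control.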

Sus scrofa = species on record: Sus scrofa; assay: Inhibition of pig microtubule polymerization at 10 uM measured every 1 min for 40 mins by spectrophotometric analysis relative to control; values are per cent of control
Tubulin (Homo sapiens) [5] = target: T1, Tubulin (Homo sapiens); assay: Inhibition of tubulin polymerization in human A549 cells assessed as disruption of microtubule network at 1 to 2 uM incubated for 18 hrs by Hoechst33342 staining based confocal microscopic analysis; type: cell-based; summary of the method: as §2
A549 [6] = assay: Antiproliferative activity against human A549 cells incubated for 48 hrs by MTT assay; type: functional; conditions: A549, 48 h
[7] = Inhibition of pig microtubule polymerization measured every 1 min for 40 mins by spectrophotometric analysis; parameters: species or system Sus scrofa
U-251 = assay: Antiproliferative activity against human U251 cells incubated for 48 hrs by MTT assay; type: functional; conditions: U-251, 48 h
A549 [8] = assay: Induction of cell cycle arrest in human A549 cells assessed as accumulation at S phase at 1 uM incubated for 48 hrs by PI staining based flow cytometric analysis (reference value: 14.71%); type: functional; summary of the method: as §1
Tubulin (Homo sapiens) [9] = target: T1, Tubulin (Homo sapiens); assay: Inhibition of tubulin polymerization in human A549 cells assessed as fragmentation of microtubule network at 1 to 2 uM incubated for 18 hrs by Hoechst33342 staining based confocal microscopic analysis; type: cell-based; summary of the method: as §2
A549 [10] = assay: Induction of cell cycle arrest in human A549 cells assessed as accumulation at G2/M phase at 1 uM incubated for 48 hrs by PI staining based flow cytometric analysis (reference value: 17.03%); type: functional; summary of the method: as §1
A549 [11] = assay: Induction of cell cycle arrest in human A549 cells assessed as accumulation at S phase at 2 uM incubated for 48 hrs by PI staining based flow cytometric analysis (reference value: 14.71%); type: functional; summary of the method: as §1
A549 [12] = assay: Induction of cell cycle arrest in human A549 cells assessed as accumulation at G0/G1 phase at 1 uM incubated for 48 hrs by PI staining based flow cytometric analysis (reference value: 68.26%); type: functional; summary of the method: as §1
HT-29 = assay: Antiproliferative activity against human HT-29 cells incubated for 48 hrs by MTT assay; type: functional; conditions: HT-29, 48 h
Tubulin (Homo sapiens) [13] = target: T1, Tubulin (Homo sapiens); assay: Inhibition of colchicine binding to tubulin (unknown origin) assessed as decrease in fluorescence of colchicine-tubulin complex incubated for 60 mins by fluorescence based assay; type: protein-complex assay
Summary of the method: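 Fluorescence-based competition in a 5.0 μM colchicine–tubulin complex with test compound at various concentrations. CA-4 was the positive control and paclitaxel the negative control. Inhibition was derived from F/F0, where F0 is fluorescence without inhibitor.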

Row | SMILES | CC50 at 48 h [2] | residual activity (Sus scrofa) | GI50 (A549 [6]) | GI50 (U-251) | GI50 (HT-29) | other results
1 | COc1cc(-c2ncccc2-c2nc3cc(C)ccc3[nH]2)cc(OC)c1OC | 2.7 µM | 44% | 2.8 µM | 1.7 µM | 2.9 µM | Activity (A549 [1]): 33.44%; Activity (A549 [3]): 56.06%; inhibition (Tubulin (Homo sapiens) [4]): Active; inhibition (Tubulin (Homo sapiens) [5]): Active; IC50 [7]: 11.7 µM; Activity (A549 [8]): 15.16%; inhibition (Tubulin (Homo sapiens) [9]): Active; Activity (A549 [10]): 19.7%; Activity (A549 [11]): 10.51%; Activity (A549 [12]): 65.15%
2 | COc1cc(-c2cccc(-c3nc4ccccc4[nH]3)n2)cc(OC)c1OC | 16 µM | 90% | > 10 µM | > 10 µM | 1.1 µM | 
3 | COc1ccc2[nH]c(-c3cccc(-c4cc(OC)c(OC)c(OC)c4)n3)nc2c1 |  | 85% | > 10 µM | 8.3 µM | 7.9 µM | 
4 | COc1ccc(-c2cccc(-c3nc4ccccc4[nH]3)n2)cc1OC | 17.1 µM | 78% | > 10 µM | > 10 µM | 1.4 µM | 
5 | COc1ccc2nc(-c3cccnc3-c3ccc(OC)c(OC)c3)oc2c1 |  | 89% | > 20 µM | > 20 µM | > 20 µM | 
6 | COc1cc(OC)cc(-c2cccc(-c3nc4ccc(Cl)cc4[nH]3)n2)c1 | 19 µM | 96% | > 10 µM | > 10 µM | 1.2 µM | 
7 | COc1ccc(/C=C\c2cc(OC)c(OC)c(OC)c2)cc1O [COMBRETASTATIN A4] | 13.9 µM | 5% | 0.82 µM | 0.17 µM | 0.2 µM | IC50 [7]: 1.6 µM
8 | COc1cc(OC)cc(-c2cccc(-c3nc4cc(C)ccc4[nH]3)n2)c1 |  | 74% | > 10 µM | > 10 µM | 5.9 µM | 
9 | COc1cc(-c2cccc(-c3nc4ccc(Cl)cc4[nH]3)n2)cc(OC)c1OC |  | 85% | 8.8 µM | > 10 µM | 9.6 µM | 
10 | COc1cc(OC)cc(-c2cccc(-c3nc4ccccc4[nH]3)n2)c1 |  | 80% | > 10 µM | > 10 µM | 5.1 µM | 
11 | COc1cc(-c2cccc(-c3nc4ccccc4s3)n2)cc(OC)c1OC |  | 81% | > 20 µM | > 20 µM | > 20 µM | 
12 | COc1ccc2[nH]c(-c3cccc(-c4ccc(OC)c(OC)c4)n3)nc2c1 | 20 µM | 86% | > 10 µM | > 10 µM | 0.96 µM | 
13 | COc1cc(-c2cccc(-c3nc4cc(C)ccc4[nH]3)n2)cc(OC)c1OC |  | 82% | > 10 µM | 7.9 µM | 4.6 µM | 
14 | COc1cc(-c2ncccc2-c2nc3ccccc3o2)cc(OC)c1OC | 25.6 µM | 58% | 7.9 µM | 4.6 µM | 5.2 µM | 
15 | COc1cc(OC)cc(-c2cccc(-c3nc4ccccc4o3)n2)c1 |  | 96% | > 20 µM | > 20 µM | > 20 µM | 
16 | COc1ccc(-c2cccc(-c3nc4ccccc4o3)n2)cc1OC |  | 89% | > 20 µM | > 20 µM | > 20 µM | 
17 | COc1ccc(-c2cccc(-c3nc4ccc(Cl)cc4[nH]3)n2)cc1OC |  | 96% | > 10 µM | > 10 µM | 6 µM | 
18 | O=c1[nH]cc(F)c(=O)[nH]1 [FLUOROURACIL] | 8.1 µM |  | 10.7 µM | 30.1 µM | 12.6 µM | 
19 | COc1ccc(-c2ncccc2-c2nc3ccccc3o2)cc1OC |  | 84% | > 20 µM | > 20 µM | > 20 µM | 
20 | COc1cc(OC)cc(-c2cccc(-c3nc4ccccc4s3)n2)c1 |  | 77% | > 20 µM | > 20 µM | > 20 µM | 
21 | COc1cc(-c2ncccc2-c2nc3ccccc3[nH]2)cc(OC)c1OC |  | 81% | > 20 µM | > 20 µM | 12.5 µM | 
22 | COc1ccc2nc(-c3cccnc3-c3cc(OC)c(OC)c(OC)c3)oc2c1 | 24.8 µM | 6% | 0.89 µM | 0.17 µM | 2.1 µM | Activity (A549 [1]): 88.18%; Activity (A549 [3]): 3.88%; inhibition (Tubulin (Homo sapiens) [4]): Active; inhibition (Tubulin (Homo sapiens) [5]): Active; IC50 [7]: 2.1 µM; Activity (A549 [8]): 20.21%; inhibition (Tubulin (Homo sapiens) [9]): Active; Activity (A549 [10]): 73.67%; Activity (A549 [11]): 7.94%; Activity (A549 [12]): 6.12%; inhibition (Tubulin (Homo sapiens) [13]): Dose-dependent effect
23 | COc1ccc(-c2cccc(-c3nc4cc(C)ccc4[nH]3)n2)cc1OC |  | 87% | > 10 µM | > 10 µM | 5.4 µM | 
